Laboratory results taken from ChEMBL document CHEMBL3784967, “7-Substituted umbelliferone derivatives as androgen receptor antagonists for the potential treatment of prostate and breast cancer” (Bioorg Med Chem Lett, 2016).

Tests used:
MCF7 = experiment: Antiproliferative activity against human MCF7 cells after 96 hrs by Oncotest monolayer assay; type: functional, cell-based
In short: (§1)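 Cells from exponential-phase cultures seeded at 8000-12,000 cells/well, left 24 h to recover, then given compound at 10 concentrations in half-log steps up to 100 µM, in triplicate. After 96 h total exposure, wells were PBS-washed and stained with 7 µg/ml propidium iodide plus 0.1% Triton X-100 for 1-2 h at room temperature. Fluorescence (ex 530/em 620 nm) was read. Absolute IC50 was obtained by non-linear regression.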

CWR22R [1] = experiment: Antiproliferative activity against human 22Rv1 cells after 96 hrs by Oncotest monolayer assay; type: functional, cell-based; in short: as §1
Androgen receptor = molecular target: T1, Androgen receptor (Homo sapiens, UniProt P10275); experiment: Antagonist activity against androgen receptor (unknown origin)
T1 sequence (P10275 whole entry): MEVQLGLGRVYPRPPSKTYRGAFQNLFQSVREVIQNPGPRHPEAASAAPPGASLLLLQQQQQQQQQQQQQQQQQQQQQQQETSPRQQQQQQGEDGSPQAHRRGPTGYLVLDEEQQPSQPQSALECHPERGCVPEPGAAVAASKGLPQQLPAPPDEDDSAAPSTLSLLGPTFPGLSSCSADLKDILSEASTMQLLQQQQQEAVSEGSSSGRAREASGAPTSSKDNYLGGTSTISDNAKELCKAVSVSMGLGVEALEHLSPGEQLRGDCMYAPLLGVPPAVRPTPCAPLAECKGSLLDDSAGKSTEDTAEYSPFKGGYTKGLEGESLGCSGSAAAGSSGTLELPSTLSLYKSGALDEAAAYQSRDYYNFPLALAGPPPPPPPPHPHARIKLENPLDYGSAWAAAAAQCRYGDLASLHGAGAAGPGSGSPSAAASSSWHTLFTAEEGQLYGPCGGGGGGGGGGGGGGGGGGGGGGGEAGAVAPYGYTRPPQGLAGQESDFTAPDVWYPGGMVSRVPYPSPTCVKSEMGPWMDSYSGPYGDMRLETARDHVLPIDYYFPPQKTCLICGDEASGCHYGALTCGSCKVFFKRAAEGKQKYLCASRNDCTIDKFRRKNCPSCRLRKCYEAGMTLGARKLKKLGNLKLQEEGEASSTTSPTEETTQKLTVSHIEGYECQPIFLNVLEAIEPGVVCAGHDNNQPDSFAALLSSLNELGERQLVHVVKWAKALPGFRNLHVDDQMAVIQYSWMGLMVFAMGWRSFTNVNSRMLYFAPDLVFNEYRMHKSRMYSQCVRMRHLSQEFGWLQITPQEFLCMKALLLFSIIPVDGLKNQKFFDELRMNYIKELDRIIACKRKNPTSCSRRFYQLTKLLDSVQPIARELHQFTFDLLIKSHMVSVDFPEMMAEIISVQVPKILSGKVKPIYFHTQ

CWR22R [2] = experiment: Potency index, ratio IC50 of bicalutamide to IC50 of compound for antiproliferative activity against human 22Rv1 cells; type: functional
CWR22R [3] = experiment: Potency index, ratio IC50 of enzalutamide to IC50 of compound for antiproliferative activity against human 22Rv1 cells; type: functional
[4] = Homo sapiens, MCF7, 96 h, read-out: IC50
[5] = Homo sapiens, 22Rv1, 96 h, read-out: IC50

Row | SMILES | IC50 (MCF7; mcf7) | IC50 (CWR22R [1]; cwr22r) | IC50 (Androgen receptor) | IC50 (MCF7; [4]) [µM] | IC50 (CWR22R [1]; [5]) [µM] | other results
1 | O=C(COc1ccc2c(C(F)(F)F)cc(=O)oc2c1)c1ccccc1C(F)(F)F | Not Active | Not Active | Not Active | – | – | –
2 | O=C(COc1ccc2c(C(F)(F)F)cc(=O)oc2c1)c1cc(C(F)(F)F)cc(C(F)(F)F)c1 | Not Active | Not Active | Not Active | – | – | –
3 | O=C(COc1ccc2c(C(F)(F)F)cc(=O)oc2c1)c1ccc2ccccc2c1 | Not Active | Not Active | Not Active | – | – | –
4 | O=C(COc1ccc2c(C(F)(F)F)cc(=O)oc2c1)c1ccccc1 | Not Active | Not Active | Not Active | – | – | –
5 | CC(C)(C)c1ccc(C(=O)COc2ccc3c(C(F)(F)F)cc(=O)oc3c2)cc1 | Not Active | Not Active | Not Active | – | – | –
6 | CC(C)(C)C(=O)COc1ccc2c(C(F)(F)F)cc(=O)oc2c1 | Not Active | Not Active | Not Active | – | – | –
7 | Cc1cc(=O)oc2cc(OCC(=O)c3ccc(C(F)(F)F)cc3)ccc12 | – | – | Not Active | > 100 | > 100 | –
8 | COc1cccc(C(=O)COc2ccc3c(C(F)(F)F)cc(=O)oc3c2)c1 | Not Active | Not Active | Not Active | – | – | –
9 | CC(O)(CS(=O)(=O)c1ccc(F)cc1)C(=O)Nc1ccc(C#N)c(C(F)(F)F)c1 (configuration not stated) [BICALUTAMIDE] | – | – | – | – | 46.2 | –
10 | Cc1cc(=O)oc2cc(OC(C)C(=O)c3ccccc3)ccc12 (configuration not stated) | – | – | – | – | – | IC50 (Androgen receptor; read-out: IC50): 5.09 µM
11 | Cc1ccc(C(=O)COc2ccc3c(C)cc(=O)oc3c2)cc1 | – | – | Not Active | > 100 | > 100 | –
12 | Cc1cc(=O)oc2cc(OCC(=O)c3ccc(OC(F)(F)F)cc3)ccc12 | – | – | Not Active | > 100 | > 100 | –
13 | Cc1cc(=O)oc2cc(OCC(=O)c3ccc4c(c3)OCCCO4)ccc12 | – | – | Not Active | > 100 | > 100 | –
14 | COc1ccc(C(=O)COc2ccc3c(C)cc(=O)oc3c2)cc1 | – | – | Not Active | > 100 | > 100 | –
15 | Cc1ccc(C(=O)COc2ccc3c(C(F)(F)F)cc(=O)oc3c2)cc1 | Not Active | Not Active | Not Active | – | – | –
16 | Cc1cc(=O)oc2cc(OCC(=O)c3cc(C(F)(F)F)cc(C(F)(F)F)c3)ccc12 | – | – | – | 0.47 | 0.93 | Ratio IC50 (CWR22R [2]): 50; Ratio IC50 (CWR22R [3]): > 30
17 | COc1ccc(C(=O)COc2ccc3c(C(F)(F)F)cc(=O)oc3c2)cc1 | Not Active | Not Active | Not Active | – | – | –

Row | SMILES | IC50 (MCF7; mcf7) | IC50 (CWR22R [1]; cwr22r) | IC50 (Androgen receptor) | IC50 (MCF7; [4]) [µM] | IC50 (CWR22R [1]; [5]) [µM] | other results
18 | O=C(COc1ccc2c(C(F)(F)F)cc(=O)oc2c1)c1cccc(C(F)(F)F)c1 | Not Active | Not Active | Not Active | – | – | –
19 | CNC(=O)c1ccc(N2C(=S)N(c3ccc(C#N)c(C(F)(F)F)c3)C(=O)C2(C)C)cc1F [ENZALUTAMIDE] | – | – | – | – | 31.8 | –
20 | Cc1cc(=O)oc2cc(OCC(=O)c3ccccc3C(F)(F)F)ccc12 | – | – | – | 43.2 | 20.4 | Ratio IC50 (CWR22R [2]): 2
21 | COc1cccc(C(=O)COc2ccc3c(C)cc(=O)oc3c2)c1 | – | – | – | 2.21 | 8.41 | –
22 | Cc1cc(=O)oc2cc(OCC(=O)c3ccc(F)cc3)ccc12 | – | – | Not Active | > 100 | > 100 | –
23 | CCOC(=O)C(CC)Oc1ccc2c(C)cc(=O)oc2c1 (configuration not stated) | – | – | – | – | – | IC50 (Androgen receptor; read-out: IC50): 5 µM
24 | Cc1cc(=O)oc2cc(OCC(=O)c3ccccc3)ccc12 | – | – | Not Active | > 100 | > 100 | –
25 | Cc1cc(=O)oc2cc(OCC(=O)C(C)(C)C)ccc12 | – | – | – | – | – | IC50 (Androgen receptor; read-out: IC50): 3.76 µM
26 | Cc1cc(=O)oc2cc(OCC(=O)c3ccc4ccccc4c3)ccc12 | – | – | Not Active | > 100 | > 100 | –
27 | O=C(COc1ccc2c(C(F)(F)F)cc(=O)oc2c1)c1ccc(OC(F)(F)F)cc1 | Not Active | Not Active | Not Active | – | – | –
28 | O=C(COc1ccc2c(C(F)(F)F)cc(=O)oc2c1)c1ccc(C(F)(F)F)cc1 | Not Active | Not Active | Not Active | – | – | –
29 | Cc1cc(=O)oc2cc(OCC(=O)c3cccc(C(F)(F)F)c3)ccc12 | – | – | Not Active | 38.4 | > 100 | –
30 | Cc1cc(=O)oc2cc(OCC(=O)c3ccc(C(C)(C)C)cc3)ccc12 | – | – | – | 20.7 | 22.3 | Ratio IC50 (CWR22R [2]): 2
31 | N#Cc1ccc(C(=O)COc2ccc3c(C(F)(F)F)cc(=O)oc3c2)cc1 | Not Active | Not Active | Not Active | – | – | –
32 | O=C(COc1ccc2c(C(F)(F)F)cc(=O)oc2c1)c1ccc2c(c1)OCCCO2 | Not Active | Not Active | Not Active | – | – | –
33 | O=C(COc1ccc2c(C(F)(F)F)cc(=O)oc2c1)c1ccc(F)cc1 | Not Active | Not Active | Not Active | – | – | –
34 | Cc1cc(=O)oc2cc(OCC(=O)c3ccc(C#N)cc3)ccc12 | – | – | Not Active | > 100 | > 100 | –
